Data taken from ChEMBL document CHEMBL1122659, “Synthesis of some phosphonates with antiherpetic activity” (1984).
≈ marks a conversion by molar mass, not a printed value. Calls of active or inactive are those of the source. No cut-off for these calls is given here.

Key:
[1] = In vitro ability to inhibit the herpes HSV-2 virus; type: functional, herpes simplex virus; settings: Oryctolagus cuniculus
Oryctolagus cuniculus = species: Oryctolagus cuniculus; assay: In vitro ability to inhibit the herpes HSV-2 virus; Inactive; type: functional, organism-based; settings: herpes simplex virus
Cavia porcellus [2] = species: Cavia porcellus; assay: Effect on the growth of Herpes simplex Type 1 on the skin of Guinea pigs infected intradermally on day 3 at 8 % concentration; type: functional
In short: (§1)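 Guinea pigs were infected intradermally with HSV-1 on an epilated flank and treated topically with cream. Virus in skin-scraping supernatants was titered by plaque assay on BSC-1 monolayers. Dilutions of 10⁻¹ to 10⁻⁸ in Eagle's medium with 2% FCS were plated in triplicate and adsorbed 1 h at 37 °C. An agarose overlay followed, with 4 days' incubation, formalin fixation, crystal violet staining and plaque counting.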

Cavia porcellus [3] = species: Cavia porcellus; assay: Effect on the growth of Herpes simplex Type 1 on the skin of Guinea pigs infected intradermally on day 2 at 8 % concentration; type: functional; in short: as §1
Cavia porcellus [4] = species: Cavia porcellus; assay: Effect on the growth of Herpes simplex Type 1 on the skin of Guinea pigs infected intradermally on day 4 at 8 % concentration; type: functional; in short: as §1
Cavia porcellus [5] = species: Cavia porcellus; assay: Effect on the development of Herpetic vesicles in Guinea pigs infected intradermally with Herpes virus Hominis, Type 1,AA strain on day 3 at 8 % concentration; type: functional
In short: (§2)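 Hartley albino guinea pigs (350–400 g) were infected with undiluted HSV-1 AA strain, 0.05 mL placed in a 12-mm circle on an epilated flank and given intradermally by vaccination gun. Test article was a topical cream, with treatment starting 24 h postinfection. Mean vesicle score was recorded on days 1–5 against placebo and nonmedicated groups.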

Cavia porcellus [6] = species: Cavia porcellus; assay: Effect on the growth of Herpes simplex Type 1 on the skin of Guinea pigs infected intradermally on day 1 at 8 % concentration; type: functional; in short: as §1
Cavia porcellus [7] = species: Cavia porcellus; assay: Effect on the development of Herpetic vesicles in Guinea pigs infected intradermally with Herpes virus Hominis, Type 1,AA strain on day 1 at 8 % concentration; type: functional; in short: as §2
Cavia porcellus [8] = species: Cavia porcellus; assay: Effect on the development of Herpetic vesicles in Guinea pigs infected intradermally with Herpes virus Hominis, Type 1,AA strain on day 2 at 8 % concentration; type: functional; in short: as §2
Cavia porcellus [9] = species: Cavia porcellus; assay: Effect on the development of Herpetic vesicles in Guinea pigs infected intradermally with Herpes virus Hominis, Type 1,AA strain on day 4 at 8 % concentration; type: functional; in short: as §2
Cavia porcellus [10] = species: Cavia porcellus; assay: Effect of compound in a vanishing cream on the development of Herpetic vesicles in Guinea pigs infected intradermally with Herpes virus Hominis, Type 1,AA strain on day 2 at 10 % concentration; type: functional
In short: (§3)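 Albino Hartley guinea pigs (350–400 g) were infected intradermally with 0.05 mL undiluted HSV-1 AA strain, delivered by vaccination gun into a 12 mm circle on an epilated flank. Test agent was applied as a topical cream starting 24 h postinfection. Lesions were scored daily for mean vesicle score over days 1–5.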

Cavia porcellus [11] = species: Cavia porcellus; assay: Effect on the growth of Herpes simplex Type 1 on the skin of Guinea pigs infected intradermally on day 4 at 5 % concentration; type: functional
In short: (§4)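 Guinea pigs (Hartley, 350–400 g) were infected intradermally on an epilated flank with undiluted HSV-1 AA strain and treated with topical cream. Supernatants of lesion skin scrapings were diluted 10⁻¹ to 10⁻⁸ and titered by plaque assay on BSC-1 monolayers in triplicate: 1 h adsorption at 37 °C, agarose overlay, 4 days at 37 °C, formalin fixation, crystal violet staining, plaques counted.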

Mus musculus [12] = species: Mus musculus; assay: Percent survival rate of mice infected intravaginally with herpes simplex virus type 2 at daily dosage of 2.5%(treatment initiated 4-h postinfection and continued for 7 days); type: functional
In short: (§5)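 Mice infected intravaginally with HSV-2. Test agent suspended in gum tragacanth and applied intravaginally. Survival recorded.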

Cavia porcellus [13] = species: Cavia porcellus; assay: Effect of compound in a vanishing cream on the development of Herpetic vesicles in Guinea pigs infected intradermally with Herpes virus Hominis, Type 1,AA strain on day 1 at 10 % concentration; type: functional; in short: as §3
Cavia porcellus [14] = species: Cavia porcellus; assay: Effect of compound in a vanishing cream on the development of Herpetic vesicles in Guinea pigs infected intradermally with Herpes virus Hominis, Type 1,AA strain on day 3 at 10 % concentration; type: functional; in short: as §3
Cavia porcellus [15] = species: Cavia porcellus; assay: Effect of compound in a vanishing cream base on the development of Herpetic vesicles in Guinea pigs infected intradermally with Herpesvirus Hominis, Type 1, AA strain and the virus titer was determined at 10% conc. on day 2; type: functional
Mus musculus [16] = species: Mus musculus; assay: Average survival rate of mice infected intravaginally with herpes simplex virus type 2 at daily dosage of 5%(treatment initiated 4-h postinfection and continued for 7 days); type: functional; in short: as §5
Cavia porcellus [17] = species: Cavia porcellus; assay: Effect of compound in a vanishing cream on the development of Herpetic vesicles in Guinea pigs infected intradermally with Herpes virus Hominis, Type 1,AA strain on day 4 at 5 % concentration; type: functional; in short: as §3
Cavia porcellus [18] = species: Cavia porcellus; assay: Effect on the development of Herpetic vesicles in Guinea pigs infected intradermally with Herpes virus Hominis, Type 1,AA strain on day 2 at 5 % concentration; type: functional
In short: (§6)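 Albino Hartley guinea pigs (350–400 g) were infected intradermally with 0.05 mL undiluted HSV-1 AA strain, delivered by vaccination gun into a 12 mm marked area on an epilated flank. Topical cream treatment followed. Vesicle development was scored daily.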

Cavia porcellus [19] = species: Cavia porcellus; assay: Effect of compound in a vanishing cream on the development of Herpetic vesicles in Guinea pigs infected intradermally with Herpes virus Hominis, Type 1,AA strain on day 5 at 5% concentration; type: functional; in short: as §3
Mus musculus [20] = species: Mus musculus; assay: Average survival rate of mice infected intravaginally with herpes simplex virus type 2 at daily dosage of 10%(treatment initiated 4-h postinfection and continued for 7 days); type: functional; in short: as §5
Cavia porcellus [21] = species: Cavia porcellus; assay: Effect on the growth of Herpes simplex Type 1 on the skin of Guinea pigs infected intradermally on day 2 at 5 % concentration; type: functional; in short: as §4
Cavia porcellus [22] = species: Cavia porcellus; assay: Effect of compound in a vanishing cream on the development of Herpetic vesicles in Guinea pigs infected intradermally with Herpes virus Hominis, Type 1,AA strain on day 4 at 10 % concentration; type: functional; in short: as §3
Mus musculus [23] = species: Mus musculus; assay: Percent survival rate of mice infected intravaginally with herpes simplex virus type 2 at daily dosage of 5%(treatment initiated 4-h postinfection and continued for 7 days); type: functional; in short: as §5
Cavia porcellus [24] = species: Cavia porcellus; assay: Effect of compound in a vanishing cream on the development of Herpetic vesicles in Guinea pigs infected intradermally with Herpes virus Hominis, Type 1,AA strain on day 3 at 5 % concentration; type: functional; in short: as §3
Cavia porcellus [25] = species: Cavia porcellus; assay: Effect of compound in a vanishing cream base on the development of Herpetic vesicles in Guinea pigs infected intradermally with Herpesvirus Hominis, Type 1, AA strain and the virus titer was determined at 10% conc. on day 5; type: functional
Mus musculus [26] = species: Mus musculus; assay: Percent survival rate of mice infected intravaginally with herpes simplex virus type 2 at daily dosage of 10%(treatment initiated 4-h postinfection and continued for 7 days); type: functional; in short: as §5
Cavia porcellus [27] = species: Cavia porcellus; assay: Effect on the development of Herpetic vesicles in Guinea pigs infected intradermally with Herpes virus Hominis, Type 1,AA strain on day 3 at 5 % concentration; type: functional; in short: as §6
Cavia porcellus [28] = species: Cavia porcellus; assay: Effect of compound in a vanishing cream base on the development of Herpetic vesicles in Guinea pigs infected intradermally with Herpesvirus Hominis, Type 1, AA strain and the virus titer was determined at 10% conc. on day 1; type: functional
Cavia porcellus [29] = species: Cavia porcellus; assay: Effect of compound in a vanishing cream base on the development of Herpetic vesicles in Guinea pigs infected intradermally with Herpesvirus Hominis, Type 1, AA strain and the virus titer was determined at 5% conc. on day 1; type: functional
Cavia porcellus [30] = species: Cavia porcellus; assay: Effect of compound in a vanishing cream base on the development of Herpetic vesicles in Guinea pigs infected intradermally with Herpesvirus Hominis, Type 1, AA strain and the virus titer was determined at 10% conc. on day 3; type: functional
Cavia porcellus [31] = species: Cavia porcellus; assay: Effect of compound in a vanishing cream on the development of Herpetic vesicles in Guinea pigs infected intradermally with Herpes virus Hominis, Type 1,AA strain on day 2 at 5 % concentration; type: functional; in short: as §3
Cavia porcellus [32] = species: Cavia porcellus; assay: Effect of compound in a vanishing cream on the development of Herpetic vesicles in Guinea pigs infected intradermally with Herpes virus Hominis, Type 1,AA strain on day 5 at 10 % concentration; type: functional; in short: as §3
Cavia porcellus [33] = species: Cavia porcellus; assay: Effect of compound in a vanishing cream on the development of Herpetic vesicles in Guinea pigs infected intradermally with Herpes virus Hominis, Type 1,AA strain on day 1 at 5 % concentration; type: functional; in short: as §3
Cavia porcellus [34] = species: Cavia porcellus; assay: Effect of compound in a vanishing cream base on the development of Herpetic vesicles in Guinea pigs infected intradermally with Herpesvirus Hominis, Type 1, AA strain and the virus titer was determined at 5% conc. on day 2; type: functional
Cavia porcellus [35] = species: Cavia porcellus; assay: Effect on the growth of Herpes simplex Type 1 on the skin of Guinea pigs infected intradermally on day 1 at 5 % concentration; type: functional; in short: as §4
Cavia porcellus [36] = species: Cavia porcellus; assay: Effect of compound in a vanishing cream base on the development of Herpetic vesicles in Guinea pigs infected intradermally with Herpesvirus Hominis, Type 1, AA strain and the virus titer was determined at 5% conc. on day 4; type: functional
Cavia porcellus [37] = species: Cavia porcellus; assay: Effect on the growth of Herpes simplex Type 1 on the skin of Guinea pigs infected intradermally on day 3 at 5 % concentration; type: functional; in short: as §4
Cavia porcellus [38] = species: Cavia porcellus; assay: Effect on the development of Herpetic vesicles in Guinea pigs infected intradermally with Herpes virus Hominis, Type 1,AA strain on day 1 at 5 % concentration; type: functional; in short: as §6
Mus musculus [39] = species: Mus musculus; assay: Average survival rate of mice infected intravaginally with herpes simplex virus type 2 with placebo (treatment initiated 4-h postinfection and continued for 7 days)

CCOP(=O)(OCC)C(CCCCCCCCOc1ccc(OC)cc1Cl)C(C)=O (centres undefined)
MIC [1]: 6 µg/mL (≈ 13 µM)

CCOP(=O)(CCCCCCCCOc1ccc(OC)cc1Cl)OCC
MIC (Oryctolagus cuniculus): inactive

CCOP(=O)(CCCCCOc1ccc(OC)cc1Cl)OCC
MIC (Oryctolagus cuniculus): inactive

CCC(=O)C(CCCCCCOc1ccc(OC)cc1Cl)C(=O)CC [ARILDONE]
Log geometric mean (Cavia porcellus [2]): 2.92 ppfu mg-1
Log geometric mean (Cavia porcellus [3]): 4.07 pfu mg-1
Log geometric mean (Cavia porcellus [4]): 2.62 pfu mg-1
Mean vesicle score (Cavia porcellus [5]): 0.92
Log geometric mean (Cavia porcellus [6]): 4.13 pfu mg-1
Mean vesicle score (Cavia porcellus [7]): 0.33
Mean vesicle score (Cavia porcellus [8]): 0.83
Mean vesicle score (Cavia porcellus [9]): 0.83

CCOP(=O)(CCCCCCOc1ccc(OC)cc1Cl)OCC [FOSARILATE]
Mean vesicle score (Cavia porcellus [10]): 0.83
Log geometric mean (Cavia porcellus [11]): 0.76 pfu mg-1
Survival (Mus musculus [12]): 30%
Mean vesicle score (Cavia porcellus [13]): 0.67
Mean vesicle score (Cavia porcellus [14]): 0.91
Log TCID50/mg (Cavia porcellus [15]): <1.34
Average survival (Mus musculus [16]): >10.5 days
Mean vesicle score (Cavia porcellus [17]): 1
Mean vesicle score (Cavia porcellus [18]): 0.75
Mean vesicle score (Cavia porcellus [19]): 0.67
Average survival (Mus musculus [20]): >11.3 days
Log geometric mean (Cavia porcellus [21]): 0.96 pfu mg-1
Mean vesicle score (Cavia porcellus [22]): 0.92
Survival (Mus musculus [23]): 50%
Mean vesicle score (Cavia porcellus [24]): 0.75
Log TCID50/mg (Cavia porcellus [25]): <1.25
Survival (Mus musculus [26]): 60%
Mean vesicle score (Cavia porcellus [27]): 0.5
Log TCID50/mg (Cavia porcellus [28]): 3.18
Log TCID50/mg (Cavia porcellus [29]): 3.94
Log TCID50/mg (Cavia porcellus [30]): <1.6
Mean vesicle score (Cavia porcellus [31]): 1.17
Mean vesicle score (Cavia porcellus [32]): 1.1
Mean vesicle score (Cavia porcellus [33]): 0.75
Log TCID50/mg (Cavia porcellus [34]): <1.41
Log geometric mean (Cavia porcellus [35]): 4.23 pfu mg-1
Log TCID50/mg (Cavia porcellus [36]): <1.25
MIC [1]: 3 µg/mL (≈ 7.92 µM)
Log geometric mean (Cavia porcellus [37]): 0.79 pfu mg-1
Mean vesicle score (Cavia porcellus [38]): 0.5

CCOC(=O)C(CCCCCCOc1ccc(OC)cc1Cl)P(=O)(OCC)OCC (centres undefined)
Average survival (Mus musculus [39]): >8.1 days
Survival (Mus musculus [12]): 10%
Average survival (Mus musculus [16]): >7.3 days
Average survival (Mus musculus [20]): >8.7 days
Survival (Mus musculus [23]): 10%
Survival (Mus musculus [26]): 20%
MIC [1]: 3 µg/mL (≈ 6.45 µM)

CCOP(=O)(CCOc1ccc(O)cc1)OCC
MIC (Oryctolagus cuniculus): inactive

CCOP(=O)(OCC)C(CCCCCOc1ccc(OC)cc1Cl)C(C)=O (centres undefined)
MIC [1]: 6 µg/mL (≈ 14.3 µM)

CCOC(=O)c1ccc(OCCCCCCP(=O)(OCC)OCC)cc1
MIC [1]: 6 µg/mL (≈ 15.5 µM)

CCOP(=O)(CCOc1ccc(OC(C)=O)cc1)OCC
MIC (Oryctolagus cuniculus): inactive

CCOP(=O)(CCCCCCOc1ccc(Br)cc1)OCC
MIC (Oryctolagus cuniculus): inactive

CCOP(=O)(CCCCCCOc1ccc(Cl)cc1)OCC
MIC (Oryctolagus cuniculus): inactive
